≈ marks a conversion by molar mass, not a printed value. Calls of active or inactive are those of the source. No cut-off for these calls is given here. Where only a bound is given, the exact number is not on record here.

The test system of assay [1] is Macrophomina phaseolina. Briefly: Antifungal activity against Rhizoctonia bataticola assessed as inhibition of fungal growth. The settings on record: read-out: ED50 (the source's name). It counts as functional. The method, boiled down:
(§1)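 Poisoned food technique on PDA, final 250, 125, 100, 50, 25 and 10 µg/mL, diluted in acetone from a 1000 µg/mL stock; acetone-only control. A 5 mm × 5 mm plug from the growing edge of a 2-week-old colony was placed at plate centre and incubated at 28 °C until control plates were nearly fully grown. Colony diameter was measured; four replicates per treatment. Inhibition was Abbott-corrected and ED50 taken by probit analysis.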

Assay [2] relates to Globisporangium debaryanum. Briefly: Antifungal activity against Pythium debaryanum assessed as inhibition of fungal growth. The format is functional. The settings on record: read-out: ED50 (the source's name). The procedure, abridged:
as §1

A further assay has as its system Rhizoctonia solani. Description: Antifungal activity against Rhizoctonia solani Nees assessed as inhibition of fungal growth. It counts as functional. The settings on record: read-out: ED50 (the source's name). The method, boiled down: as §1
Another assay concerns Pythium aphanidermatum. Description: Antifungal activity against Pythium aphanidermatum assessed as inhibition of fungal growth. The format is functional. To be noted: read-out: ED50 (the source's name). The method, boiled down: as §1
The subject of assay [3] is Athelia rolfsii. Description: Antifungal activity against Athelia rolfsii assessed as inhibition of fungal growth. It counts as functional. To be noted: Agroathelia rolfsii; read-out: ED50 (the source's name). The procedure, abridged:
as §1

Assay [4] deals with Macrophomina phaseolina. Description: Antifungal activity against Macrophomina phaseolina assessed as inhibition of fungal growth. The format is functional. The settings on record: read-out: ED50 (the source's name). The method, boiled down:
as §1

The test system of assay [5] is Athelia rolfsii. Description: Antifungal activity against Athelia rolfsii in tomato plants grown on fungal infested soil assessed as healthy tomato plants stands at 1 % aqueous emulsion of compound measured 7 days after transplanting. The format is functional, Agroathelia rolfsii. The procedure, abridged:
(§2)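 Tomato greenhouse test. S. rolfsii was grown in potato dextrose broth, then held in water at 20 °C for 3-4 weeks. Inoculum was mixed into autoclaved composted soil (10 flasks per 2.5 kg) and kept about 5-7 days at roughly 25 °C. Aqueous emulsion was incorporated at 5.0 mL per 150 cm3 of soil. Wilting and mortality were scored weekly after transplanting and given as the proportion of symptomless plants. Controls were uninfested soil and infested untreated soil; analysed as repeated measures ANOVA.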

Assay [6] relates to Athelia rolfsii. Briefly: Antifungal activity against Athelia rolfsii in tomato plants grown on fungal infested soil assessed as healthy tomato plants stands at 10 % aqueous emulsion of compound measured 35 days after transplanting. It counts as functional, Agroathelia rolfsii. The method, boiled down:
as §2

Assay [7] concerns Athelia rolfsii. Description: Antifungal activity against Athelia rolfsii in tomato plants grown on fungal infested soil assessed as healthy tomato plants stands at 1 % aqueous emulsion of compound measured 35 days after transplanting. The format is functional, organism-based. The settings on record: Agroathelia rolfsii. The procedure, abridged: as §2
The test system of assay [8] is Athelia rolfsii. Briefly: Antifungal activity against Athelia rolfsii in tomato plants grown on fungal infested soil assessed as healthy tomato plants stands at 5 % aqueous emulsion of compound measured 35 days after transplanting. The format is functional, Agroathelia rolfsii. The procedure, abridged: as §2
Assay [9] deals with Athelia rolfsii. Description: Antifungal activity against Athelia rolfsii in tomato plants grown on fungal infested soil assessed as healthy tomato plants stands at 0.364 mL ai/150 cm3 of soil measured 35 days after transplanting. The format is functional, Agroathelia rolfsii. The method, boiled down:
(§3)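 Greenhouse tomato seedlings in sieved, autoclaved composted soil infested with S. rolfsii chlamydospore inoculum (potato dextrose broth, 27 °C 7 days, then water, 20 °C 3-4 weeks; 10 flasks per 2.5 kg soil; incubated ~25 °C 5-7 days). Moistened infested soil treated with fungicide per 150 cm3 soil. Checks were uninfested soil and untreated infested soil. Wilting and mortality scored weekly to 35 days; proportion symptomless plants; repeated-measures ANOVA.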

The subject of assay [10] is Athelia rolfsii. Briefly: Antifungal activity against Athelia rolfsii in tomato plants grown on fungal infested soil assessed as healthy tomato plants stands at 1.46 mL ai/150 cm3 of soil measured 35 days after transplanting. The format is functional, Agroathelia rolfsii. The procedure, abridged:
as §3

Assay [11] relates to Athelia rolfsii. Briefly: Antifungal activity against Athelia rolfsii in tomato plants grown on fungal infested soil assessed as healthy tomato plants stands at 0.728 mL ai/150 cm3 of soil measured 35 days after transplanting. It counts as functional, Agroathelia rolfsii. The procedure, abridged: as §3

On to `CCCCCc1cc(C)cc(=O)o1`, for which the EC50 was found to be 34.2 µg/mL (≈ 190 µM) in the assay with Macrophomina phaseolina [1]; 20.6 µg/mL (≈ 114 µM) in [2]; 34.5 µg/mL (≈ 191 µM) in the assay with Rhizoctonia solani; 39.1 µg/mL (≈ 217 µM) in the assay with Pythium aphanidermatum; 22.4 µg/mL (≈ 125 µM) in the assay with Athelia rolfsii [3]; 36.8 µg/mL (≈ 204 µM) in the assay with Macrophomina phaseolina [4].

`CCCCc1cc(C)cc(=O)o1`: the EC50 with Macrophomina phaseolina [1] turned out to be 212 µg/mL (≈ 1280 µM); in assay [2], 143 µg/mL (≈ 859 µM); in the assay on Rhizoctonia solani, 50.1 µg/mL (≈ 301 µM); with Pythium aphanidermatum, 227 µg/mL (≈ 1370 µM); with Athelia rolfsii [3], 78 µg/mL (≈ 469 µM); with Macrophomina phaseolina [4] it was 235 µg/mL (≈ 1410 µM).

With `Cc1cc(CC(C)C)oc(=O)c1`, the EC50 in the assay with Macrophomina phaseolina [1] was found to be 68.4 µg/mL (≈ 412 µM); in assay [2], 37 µg/mL (≈ 223 µM); with Rhizoctonia solani, 48.7 µg/mL (≈ 293 µM); with Pythium aphanidermatum, 52.4 µg/mL (≈ 315 µM); in the assay on Athelia rolfsii [3], 39.5 µg/mL (≈ 237 µM); with Macrophomina phaseolina [4], 47.3 µg/mL (≈ 284 µM).

Turning to `CCCCCCCCCc1cc(C)cc(=O)o1`, the EC50 in the assay on Macrophomina phaseolina [1] was 213 µg/mL (≈ 900 µM); in [2], 284 µg/mL (≈ 1200 µM); in the assay on Rhizoctonia solani it was 130 µg/mL (≈ 551 µM); in the assay with Pythium aphanidermatum, 204 µg/mL (≈ 863 µM); in the assay on Athelia rolfsii [3], 397 µg/mL (≈ 1680 µM); in the assay on Macrophomina phaseolina [4], 352 µg/mL (≈ 1490 µM).

On to `C=C(C)c1cc(C)cc(=O)o1`, for which the EC50 in the assay on Macrophomina phaseolina [1] came out at 374 µg/mL (≈ 2490 µM); in [2], 189 µg/mL (≈ 1260 µM); in the assay on Rhizoctonia solani, 206 µg/mL (≈ 1370 µM); in the assay on Pythium aphanidermatum, 337 µg/mL (≈ 2240 µM); with Athelia rolfsii [3] it was 180 µg/mL (≈ 1200 µM); in the assay on Macrophomina phaseolina [4], 338 µg/mL (≈ 2250 µM).

`CCCCCCCCc1cc(C)cc(=O)o1`: the EC50 in the assay on Macrophomina phaseolina [1] was 132 µg/mL (≈ 595 µM); in [2] it was 175 µg/mL (≈ 786 µM); with Rhizoctonia solani it was 116 µg/mL (≈ 521 µM); in the assay with Pythium aphanidermatum, 124 µg/mL (≈ 557 µM); in the assay with Athelia rolfsii [3], 122 µg/mL (≈ 548 µM); with Macrophomina phaseolina [4], 164 µg/mL (≈ 737 µM).

For `CC(C)=Cc1cc(C)cc(=O)o1`, the EC50 in the assay with Macrophomina phaseolina [1] amounted to 328 µg/mL (≈ 2000 µM); in assay [2], 264 µg/mL (≈ 1610 µM); with Rhizoctonia solani it was 286 µg/mL (≈ 1740 µM); with Pythium aphanidermatum, 206 µg/mL (≈ 1250 µM); in the assay with Athelia rolfsii [3] it was 323 µg/mL (≈ 1960 µM); in the assay with Macrophomina phaseolina [4] it was 377 µg/mL (≈ 2300 µM).

On to `CCCCC(O)(Cn1cncn1)c1ccc(Cl)cc1Cl` (stereo not given) [HEXACONAZOLE], for which the EC50 amounted to 4.36 µg/mL (≈ 13.9 µM) in the assay on Macrophomina phaseolina [1]; 12.3 µg/mL (≈ 39.1 µM) in assay [2]; 13 µg/mL (≈ 41.2 µM) in the assay with Rhizoctonia solani; 8.47 µg/mL (≈ 27 µM) with Pythium aphanidermatum; 18.3 µg/mL (≈ 58.4 µM) with Athelia rolfsii [3]; 10.5 µg/mL (≈ 33.5 µM) with Macrophomina phaseolina [4].

As to `CCCCCCCCCCc1cc(C)cc(=O)o1`, the EC50 with Macrophomina phaseolina [1] is 649 µg/mL (≈ 2590 µM); in assay [2], 594 µg/mL (≈ 2370 µM); with Rhizoctonia solani, 267 µg/mL (≈ 1070 µM); with Pythium aphanidermatum, 287 µg/mL (≈ 1150 µM); with Athelia rolfsii [3], 562 µg/mL (≈ 2250 µM); in the assay on Macrophomina phaseolina [4], 548 µg/mL (≈ 2190 µM).

As to `CCc1cc(C)cc(=O)o1`, the EC50 with Macrophomina phaseolina [1] amounted to 626 µg/mL (≈ 4530 µM); in assay [2], 580 µg/mL (≈ 4200 µM); with Rhizoctonia solani, 690 µg/mL (≈ 5000 µM); in the assay with Pythium aphanidermatum it was 408 µg/mL (≈ 2950 µM); in the assay with Athelia rolfsii [3], 665 µg/mL (≈ 4820 µM); with Macrophomina phaseolina [4], 267 µg/mL (≈ 1940 µM).

For the molecule `CCCc1cc(C)cc(=O)o1`, the EC50 with Macrophomina phaseolina [1] was 562 µg/mL (≈ 3700 µM); in assay [2], 288 µg/mL (≈ 1890 µM); in the assay on Rhizoctonia solani, 149 µg/mL (≈ 982 µM); in the assay with Pythium aphanidermatum it was 573 µg/mL (≈ 3760 µM); in the assay on Athelia rolfsii [3], 251 µg/mL (≈ 1650 µM); in the assay with Macrophomina phaseolina [4], 329 µg/mL (≈ 2160 µM).

Consider `Cc1cc(C)oc(=O)c1`, for which the EC50 with Macrophomina phaseolina [1] came to 1190 µg/mL (≈ 9550 µM); in [2], 1140 µg/mL (≈ 9190 µM); with Rhizoctonia solani, 493 µg/mL (≈ 3970 µM); in the assay with Pythium aphanidermatum, 451 µg/mL (≈ 3630 µM); in the assay with Athelia rolfsii [3] it was 713 µg/mL (≈ 5740 µM); in the assay on Macrophomina phaseolina [4], 824 µg/mL (≈ 6630 µM).

On to `Cc1cc(C(C)C)oc(=O)c1`, for which the EC50 is 403 µg/mL (≈ 2650 µM) in the assay on Macrophomina phaseolina [1]; 437 µg/mL (≈ 2870 µM) in assay [2]; 437 µg/mL (≈ 2870 µM) in the assay with Rhizoctonia solani; 475 µg/mL (≈ 3120 µM) in the assay on Pythium aphanidermatum; 313 µg/mL (≈ 2060 µM) in the assay with Athelia rolfsii [3]; 1210 µg/mL (≈ 7930 µM) in the assay with Macrophomina phaseolina [4].

Regarding `CCCCCCc1cc(C)cc(=O)o1`, the EC50 worked out at 24.5 µg/mL (≈ 126 µM) in the assay with Macrophomina phaseolina [1]; 14.9 µg/mL (≈ 76.7 µM) in assay [2]; 18.7 µg/mL (≈ 96 µM) in the assay on Rhizoctonia solani; 16.6 µg/mL (≈ 85.5 µM) in the assay with Pythium aphanidermatum; 15.1 µg/mL (≈ 77.7 µM) in the assay with Athelia rolfsii [3]; 31 µg/mL (≈ 159 µM) in the assay with Macrophomina phaseolina [4]. Moreover, the Activity was 20% in the assay on Athelia rolfsii [5], 92.4% with Athelia rolfsii [6] and more than 60% in the assay on Athelia rolfsii [8]. In the assay with Athelia rolfsii [7], the result was inactive.

`CCCCC(CC)c1cc(C)cc(=O)o1` (stereo not given): the EC50 amounted to 303 µg/mL (≈ 1460 µM) in the assay with Macrophomina phaseolina [1]; 151 µg/mL (≈ 725 µM) in assay [2]; 184 µg/mL (≈ 882 µM) with Rhizoctonia solani; 277 µg/mL (≈ 1330 µM) with Pythium aphanidermatum; 349 µg/mL (≈ 1680 µM) in the assay on Athelia rolfsii [3]; 262 µg/mL (≈ 1260 µM) in the assay with Macrophomina phaseolina [4].

Turning to `Cc1cc(CCl)oc(=O)c1`, the EC50 was determined as 111 µg/mL (≈ 701 µM) in the assay with Macrophomina phaseolina [1]; 102 µg/mL (≈ 643 µM) in [2]; 22.8 µg/mL (≈ 143 µM) in the assay with Rhizoctonia solani; 122 µg/mL (≈ 769 µM) in the assay with Pythium aphanidermatum; 46.9 µg/mL (≈ 296 µM) in the assay with Athelia rolfsii [3]; 72.1 µg/mL (≈ 455 µM) with Macrophomina phaseolina [4].

Regarding `C/C=C/c1cc(C)cc(=O)o1`, the EC50 with Macrophomina phaseolina [1] was found to be 361 µg/mL (≈ 2400 µM); in assay [2] it was 95.5 µg/mL (≈ 636 µM); in the assay with Rhizoctonia solani it was 294 µg/mL (≈ 1950 µM); in the assay with Pythium aphanidermatum it was 102 µg/mL (≈ 680 µM); in the assay with Athelia rolfsii [3], 404 µg/mL (≈ 2690 µM); in the assay on Macrophomina phaseolina [4], 276 µg/mL (≈ 1840 µM).

With `CCCCCCCc1cc(C)cc(=O)o1`, the EC50 amounted to 47 µg/mL (≈ 226 µM) in the assay on Macrophomina phaseolina [1]; 71.7 µg/mL (≈ 344 µM) in assay [2]; 45 µg/mL (≈ 216 µM) with Rhizoctonia solani; 74.6 µg/mL (≈ 358 µM) in the assay on Pythium aphanidermatum; 30.7 µg/mL (≈ 147 µM) in the assay on Athelia rolfsii [3]; 82.2 µg/mL (≈ 394 µM) with Macrophomina phaseolina [4].

Regarding `COCC(=O)N(c1c(C)cccc1C)C(C)C(=O)OC` (stereo not given) [METALAXYL], the Activity was 34.3 µg/mL with Athelia rolfsii [9], 90.3 µg/mL in the assay with Athelia rolfsii [10] and 60 µg/mL in the assay with Athelia rolfsii [11].

The values above are taken from ChEMBL document CHEMBL3045854, “Antifungal activity of 4-methyl-6-alkyl-2H-pyran-2-ones” (2006).
